From PubChem
pPAFAH inh: pPAFAH (human) enzyme inhibition; AID 463082; inhibition, % at 3.39 µM; recombinant pPAFAH, FP-rhodamine probe fluorescence polarization; actives 1.5% (n = 330,000); Q13093;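 active = inhibition above the mean inhibition across the screen plus 3 SD, cut at about 25% in these data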;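 note: inhibitors block binding of the rhodamine activity-based probe so polarization drops; 0% = enzyme with DMSO and 100% = wells lacking pPAFAH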
ASAP1 GAP inh: inhibitors of human ASAP1 ArfGAP activity; Q9ULH1; ASAP1-stimulated ARF1 GTP hydrolysis, GDP FP detection; inhibition, % at 16.5 µM; actives 0.19% (n = 360,000); in the data active = inhibition above about 25%;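 note: 0% = vehicle with enzyme and substrate and 100% = no enzyme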
PAFAH1B2 FP inh: inhibitors of human PAFAH1B2; P68402; recombinant PAFAH1B2, FP-rhodamine activity probe, fluorescence polarization; inhibition, % at 3.39 µM; actives 1.2% (n = 340,000);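 active = inhibition above the mean of all tested compounds plus 3 SD, cut at about 24% in these data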;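 note: 0% = enzyme with DMSO and 100% = wells lacking PAFAH1B2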
Target sequence (P68402 whole entry, looked up): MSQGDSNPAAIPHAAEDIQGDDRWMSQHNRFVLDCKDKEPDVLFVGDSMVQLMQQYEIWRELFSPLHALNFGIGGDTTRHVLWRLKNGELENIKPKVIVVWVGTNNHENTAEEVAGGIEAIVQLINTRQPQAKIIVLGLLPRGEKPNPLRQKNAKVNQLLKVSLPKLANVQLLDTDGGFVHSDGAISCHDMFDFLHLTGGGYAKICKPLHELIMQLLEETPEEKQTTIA
ARFGAP1 inh: inhibits rat ARF GTPase activating protein 1. inhibition, % at 16.5 µM. Q62848. actives 0.26% (n = 360,000). AID 651572. Arfgap1-stimulated ARF1 GTP hydrolysis, GDP FP detection;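 active = inhibition above a per-plate limit, mean inhibition of low control wells plus 3 SD, cut at about 25% in these data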;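 note: 0% = DMSO wells with enzyme and 100% = wells lacking Arfgap1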
Target sequence (Q62848 1-136 limits assumed): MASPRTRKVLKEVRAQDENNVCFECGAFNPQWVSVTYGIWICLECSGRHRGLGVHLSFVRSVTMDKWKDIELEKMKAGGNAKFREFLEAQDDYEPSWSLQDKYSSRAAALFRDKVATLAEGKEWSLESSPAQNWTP
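material = rat Arfgap1 catalytic domain, aa 1-136 | also added = human ARF1(Δ1-17)-GTP substrate | compound dosing = one concentration, 16.5 µM, DMSO 1.26% | times = GTP hydrolysis reaction 2 h at 25 °C | measured by = FP, GDP Alexa 633 tracer displaced from anti-GDP antibody, 620/688 nm | evaluation = percent inhibition of Arfgap1-stimulated GTP hydrolysis | replication = single well per compound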
PAFAH1B3 FP inh: inhibitors of human PAFAH1B3; Q15102; recombinant PAFAH1B3, FP-rhodamine probe, fluorescence polarization; inhibition, % at 3.39 µM; actives 0.28% (n = 340,000); AID 492972;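 active = inhibition above the screen-wide average of all tested compounds plus 3 SD, cut at about 25% in these data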;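 note: 0% = enzyme with DMSO only and 100% = wells lacking PAFAH1B3 protein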
Target sequence (Q15102 whole entry, looked up): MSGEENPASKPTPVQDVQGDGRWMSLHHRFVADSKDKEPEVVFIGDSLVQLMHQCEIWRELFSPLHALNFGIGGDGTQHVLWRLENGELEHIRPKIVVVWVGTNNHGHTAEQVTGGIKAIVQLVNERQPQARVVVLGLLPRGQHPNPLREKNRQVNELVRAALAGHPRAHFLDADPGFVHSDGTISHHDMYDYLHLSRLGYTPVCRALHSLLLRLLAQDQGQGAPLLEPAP
PAFAH2 FP inh: inhibitors of human PAFAH2; inhibition, % at 3.39 µM; AID 492956; Q99487; actives 0.99% (n = 340,000); recombinant PAFAH2, FP-rhodamine activity probe, fluorescence polarization;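 active = inhibition above the mean over all tested compounds plus 3 SD, cut at about 30% in these data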;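 note: inhibitors block probe labeling of enzyme so polarization drops; 0% = enzyme with DMSO and 100% = wells lacking PAFAH2 protein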
PAFAH1B3 confirm: confirmation of human PAFAH1B3 inhibitors. AID 493032. actives 30% (n = 390). shares compounds with PAFAH1B3 FP inh. inhibition, % at 3.39 µM. recombinant PAFAH1B3, FP-Rh activity-based probe, fluorescence polarization;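 active = average inhibition over triplicate runs above the hit cutoff set in the earlier primary screen, cut at about 25% in these data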;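 note: 0% = enzyme with DMSO and 100% = wells lacking PAFAH1B3 protein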
The depositor's hits bear a star; x = no result given. Compounds with a hit are over-represented: about 2.7% of the library has one in this group of screens.

SMILES | pPAFAH inh | ASAP1 GAP inh | PAFAH1B2 FP inh | ARFGAP1 inh | PAFAH1B3 FP inh | PAFAH2 FP inh | PAFAH1B3 confirm
O=C(CSc1ncc(S(=O)(=O)c2ccccc2)c(=O)[nH]1)Nc1ccccc1Cl | -5 | 5 | -1 | -1 | 56* | 8 | 51*
O=C(COC(=O)c1ccc2ccccc2n1)NCc1ccccc1 | 20 | 4 | 4 | 8 | 47* | -6 | 6
O=C(COC(=O)c1cc(S(=O)(=O)N2CCOCC2)ccc1F)Nc1ccc2c(c1)OCO2 | 8 | -2 | -1 | 0 | 0 | 3 | x
CC(=O)c1ccc(NC(=O)CNC2CCCCC2)cc1 | -11 | 14 | 16 | 6 | 30* | 22 | 6
COC(=O)N1C[C@H](OCc2ccccc2)[C@H]2C[C@@H]1c1ccccc1O2 | x | -4 | x | 11 | x | x | x
COC(=O)Cc1nnn2c1[C@@H](C)[C@@H](c1ccccc1Br)O[C@@H](C)C2 | x | -3 | x | 11 | x | x | x
CC(=O)N1CCn2c3c(c(=O)c4cc(C)ccc42)CCC31 (stereo not drawn) | 13 | 9 | 10 | 11 | 41* | -2 | 16
CC1=CC(C)(C)NC(=S)N1c1cccc2cc(S(=O)(=O)O)ccc12 | 23 | -7 | 11 | 5 | 29* | 12 | 24
CCN(CC)CCc1nc(-c2ccccc2)no1 | 0 | 1 | 1 | 0 | 29* | 0 | 34*
NCC(=O)Nc1ccc(Br)cc1 | 2 | -1 | 0 | 6 | 3 | -3 | x
O=[N+]([O-])c1ccc(COc2ccccc2CO)cc1 | x | -1 | x | -1 | x | x | x
COc1ccc2cc(C(=O)N/N=C/c3sc4ccccc4c3O)ccc2c1 | 24 | 9 | 19 | -1 | 30* | -6 | 19
C=CC[C@@H](CC(=O)N(CCO)Cc1ccccc1)C(=O)N[C@H](C)COC(=O)[C@@H](CC=C)Cc1ccc(F)cc1 | 3 | -5 | 11 | 4 | 7 | 13 | x
COc1ccc2c(c1)CC=C1C2CCC2(C)C(=O)C(=NO)CC12 (stereo not drawn) | x | -20 | 19 | -4 | 33* | 15 | 29*
O=c1c2ccccc2nc2n1-c1ccccc1CCC2 | 0 | -3 | 2 | -6 | 4 | -7 | x
O=C(/C=C/c1ccc(O)cc1)c1ccc(NC2=C(N3CCCCC3)C(=O)c3ccccc3C2=O)cc1 | 7 | 23 | 14 | 14 | 54* | 25 | 22
CCOc1ccccc1Nc1ccc(C(=O)O)cc1N | 7 | 1 | 1 | -10 | 3 | -2 | x
O=C1[C@H](c2ccccc2)[C@@H](c2ccncc2)N1c1ccncc1 | x | 13 | x | 5 | x | x | x
COc1ccc(N2CS(=O)CC2=O)cc1 (stereo not drawn) | 1 | 0 | 3 | -2 | 43* | 0 | 5
CSCCC(NS(=O)(=O)c1c(Cl)cccc1Cl)C(=O)O (stereo not drawn) | -3 | -13 | -2 | -3 | 3 | 2 | x
C[C@H](CO)N1C[C@H](C)[C@@H](CN(C)Cc2ccc(Oc3ccccc3)cc2)Oc2c(NC(=O)c3ccncc3)cccc2C1=O | 4 | -4 | -1 | -4 | 13 | -1 | x
COC(=O)C1=C(C)N(Cc2cccc(C(F)(F)F)c2)C(=NCc2ccc(OC)cc2)NC1c1ccc(F)cc1 (stereo not drawn) | x | 5 | x | 1 | x | x | x
COc1ccc(Cn2c(O)c(/C=N/NC(=O)c3cccnc3)c3ccccc3c2=O)cc1 | x | 20 | 13 | 3 | 26* | 19 | 18
O=c1cc(-c2ccc(O)c(O)c2)oc2c(C3O[C@H](CO)[C@@H](O)[C@H](O)[C@H]3O)c(O)cc(O)c12 (stereo partly drawn) | 4 | -5 | 2 | -2 | 30* | -3 | 11
O=C(NNS(=O)(=O)c1ccc(Cl)cc1)c1cc(-c2ccccc2)n[nH]1 | 6 | -8 | 6 | 9 | 3 | -1 | x
SMILES | pPAFAH inh | ASAP1 GAP inh | PAFAH1B2 FP inh | ARFGAP1 inh | PAFAH1B3 FP inh | PAFAH2 FP inh | PAFAH1B3 confirm
C[C@H](O)[C@@H]1C(=O)N2CCc3ccc(N4CCN(C)CC4)cc3[C@@H]2C[C@@H]1N(C)C(=O)c1ccc(C#N)cc1 | x | -13 | 2 | 5 | 11 | -3 | x
CCCCc1c(-c2ccccc2OC)ncn1Cc1cc(F)ccc1F | x | 1 | x | 4 | x | x | x
CCCC[n+]1ccn(C2=C([O-])c3ccccc3C(=O)/C2=N\S(=O)(=O)c2ccccc2)c1 | -4 | 4 | 13 | 4 | 36* | 10 | 26*
COc1ccc([N+](=O)[O-])cc1NC(=O)COC(=O)C=C(C)C | 2 | -14 | -7 | 7 | 4 | -32 | x
CCC(=O)NC(c1cccs1)c1ccc2cccnc2c1O (stereo not drawn) | 7 | -8 | 9 | 6 | 7 | 6 | x
O=C(NCc1ccccc1)C1c2ccccc2OCC(=O)N1CC(F)(F)F (stereo not drawn) | x | 3 | x | 9 | x | x | x
CCOC(=O)c1ccccc1N1C(=O)CSC1=S | -1 | 6 | -2 | -1 | 38* | 0 | 38*
O=C(O)c1cccc(NC2=C(Cl)C(=O)c3ccccc3C2=O)c1 | x | 12 | 13 | -4 | 27* | 21 | 23
COc1cccc(C2Nc3c(F)cc(Br)cc3C3C=CCC32)c1OC (stereo not drawn) | 0 | 7 | 2 | 0 | 16 | 9 | x
CCOC(=O)c1c(C)oc2c1c(C=NCc1ccccn1)c(O)c1ccccc12 | x | 1 | 13 | 0 | 56* | 16 | 17
Nc1ccn([C@@H]2O[C@H](C(=O)N3CCN(CCO)CC3)[C@@H](O)[C@H]2O)c(=O)n1 | x | 10 | x | 23 | x | x | x
COc1cc2[nH]c3c(Cl)ncnc3c2cc1OC | 2 | 10 | -1 | 12 | 6 | 5 | x
CCCS(=O)(=O)c1c(S(=O)(=O)CCC)c2c(C)cccn2c1C(=O)N/N=C/c1cc(O)cc(O)c1 | 15 | -13 | -2 | 4 | 27* | 2 | 11
N=C1/C(=C/c2ccc(-c3cccc(C(=O)O)c3)o2)C(=O)N=C2SC(CC(=O)N3CCOCC3)=NN12 | 14 | -3 | 11 | -3 | 30* | 14 | 17
O=C1C(Cl)=C(Nc2ccccc2)C(=O)c2ccccc21 | 4 | 1 | 11 | 2 | 26* | 15 | 20
CC(=O)Oc1cccc(N2C(=O)c3cccc4c([N+](=O)[O-])ccc(c34)C2=O)c1 | 5 | -15 | 14 | -9 | 28* | 1 | 40*
CC(C)[C@H](NC(=O)CC1CCCC1)C(=O)N1CCC[C@H]1C(=O)NCc1ccccc1 | x | 4 | x | 16 | x | x | x
COc1ccccc1NC1=C(N2CCCCC2)C(=O)c2ccccc2C1=O | -7 | x | 7 | x | 42* | 13 | 21
O=C1c2ccccc2C(=O)c2c(O)c(O)cc(O)c21 | 47* | 1 | 16 | 0 | 40* | 19 | 29*
C=CCn1c(SCC(=O)c2cccs2)nnc1-c1cccc(OC)c1 | 10 | -13 | -3 | -9 | -9 | -3 | x
Cc1ccc(/C=C2/C(=O)ON=C2c2ccccc2)o1 | 15 | -1 | 18 | -4 | 6 | 14 | x
CN(C)CCCNc1cc(O)c2ncccc2c1 | 1 | -1 | 3 | 1 | 29* | 0 | 13
